Experimental data published in ChEMBL document CHEMBL1126849, “Synthesis of A-ring fluorinated derivatives of (17 alpha,20E/Z)-[125I]iodovinylestradiols: effect on receptor binding and receptor-mediated target tissue uptake” (J Med Chem, 1993).

Columns and labels:
Settings in all cases: in vivo
[1] = tested on: Rattus norvegicus; experiment: Biodistribution in muscle of immature female rat after 3 hour administration of 3 micro Ci (111 kBq) in the absence of 60 microg estradiol; type: ADME, organism-based, Muscle tissue
In short: (§1)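 Immature female Long Evans rats (21–24 days, 45–70 g), three to five per group, given 125I-labeled steroid (3 μCi, 111 kBq) by lateral tail vein without anesthesia. Vehicle: ethanol diluted in saline with 1% Tween-80, final ethanol 9%, 0.22 μm filtered. +E2 groups received 60 μg unlabeled estradiol co-injected. Killed under ether at set times; tissues KCl-washed, blotted, weighed, gamma counted; %ID/g, mean with SE.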

[2] = tested on: Rattus norvegicus; experiment: Biodistribution in thyroid of immature female rat after 3 hour administration of 3 micro Ci (111 kBq) in the absence of 60 microg estradiol; type: ADME, organism-based, Thyroid gland; in short: as §1
[3] = tested on: Rattus norvegicus; experiment: Biodistribution in kidney of immature female rat after 1 hr administration of 3 micro Ci (111 kBq) in the absence of 60 microg estradiol; type: ADME, organism-based
In short: (§2)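 Immature female Long Evans rats (21–24 days, 45–70 g), unanesthetized in retention cages, given 3 µCi (111 kBq) 125I-labeled steroid i.v. via lateral tail vein. Vehicle was ethanol diluted in saline containing 1% Tween-80, giving 9% ethanol final. The blocking group received 60 µg unlabeled estradiol co-injected. Rats were killed under ether by axillary bleeding, and tissues were KCl-washed and gamma-counted. Data are %ID/g, mean ± SE, n=3–5.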

[4] = tested on: Rattus norvegicus; experiment: Biodistribution in muscle of immature female rat after 12 hour administration of 3 micro Ci (111 kBq) in the absence of 60 microg estradiol; type: ADME, organism-based, Muscle tissue; in short: as §1
[5] = tested on: Rattus norvegicus; experiment: Biodistribution in blood of immature female rat after 1 hr administration of 3 micro Ci (111 kBq) in the absence of 60 microg estradiol; type: ADME, organism-based; in short: as §2
[6] = tested on: Rattus norvegicus; experiment: Biodistribution in lungs of immature female rat after 3 hour administration of 3 micro Ci (111 kBq) in the absence of 60 microg estradiol; type: ADME, organism-based, Lung; in short: as §1
[7] = tested on: Rattus norvegicus; experiment: Biodistribution in spleen of immature female rat after 3 hour administration of 3 micro Ci (111 kBq) in the absence of 60 microg estradiol; type: ADME, organism-based; in short: as §1
[8] = tested on: Rattus norvegicus; experiment: Biodistribution in fat of immature female rat after 5 hour administration of 3 micro Ci (111 kBq) in the absence of 60 microg estradiol; type: ADME, organism-based, Adipose tissue; in short: as §2
[9] = tested on: Rattus norvegicus; experiment: Biodistribution in uterus / spleen, muscle, lungs of immature female rat after 5 hour administration of 3 micro Ci (111 kBq) in the absence of 60 microg estradiol; type: ADME, organism-based
In short: (§3)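 Immature female Long Evans rats (21–24 days, 45–70 g), 3–5 per group, unanesthetized in retention cages, given 3 μCi (111 kBq) 125I-labeled steroid by lateral tail vein. Vehicle: ethanol diluted with saline containing 1% Tween-80, final ethanol 9%. +E2 group co-injected 60 μg unlabeled estradiol (1 h only). Killed under ether; tissues KCl-washed, weighed, gamma-counted. Output: %ID/g (mean, SE) and uterus to blood or nontarget (muscle, spleen, lungs) ratios.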

[10] = tested on: Rattus norvegicus; experiment: Biodistribution in thyroid of immature female rat after 1 hr administration of 3 micro Ci (111 kBq) in the presence of (+E2); type: ADME, organism-based, Thyroid gland; in short: as §1
[11] = tested on: Rattus norvegicus; experiment: Biodistribution in liver of immature female rat after 1 hr administration of 3 micro Ci (111 kBq) in the absence of 60 microg estradiol; type: ADME, organism-based; in short: as §2
[12] = tested on: Rattus norvegicus; experiment: Biodistribution in muscle of immature female rat after 1 hr administration of 3 micro Ci (111 kBq) in the presence of (+E2); type: ADME, organism-based, Muscle tissue; in short: as §1
[13] = tested on: Rattus norvegicus; experiment: Biodistribution in liver of immature female rat after 1 hr administration of 3 micro Ci (111 kBq) in the presence of (+E2); type: ADME, organism-based; in short: as §2
[14] = tested on: Rattus norvegicus; experiment: Biodistribution in liver of immature female rat after 5 hour administration of 3 micro Ci (111 kBq) in the absence of 60 microg estradiol; type: ADME, organism-based; in short: as §2
[15] = tested on: Rattus norvegicus; experiment: Biodistribution in uterus / spleen, muscle, lungs of immature female rat after 1 hr administration of 3 micro Ci (111 kBq) in the presence of (+E2); type: ADME, organism-based
In short: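 Same in vivo procedure: immature female Long Evans rats (21–24 days), three to five per group, 3 μCi (111 kBq) tracer i.v. via tail vein in 9% ethanol/saline/1% Tween-80, ± 60 μg estradiol co-injected at 1 h. Uterus %ID/g (gamma counting) divided by blood, or by nontarget organ (muscle, spleen, lungs), %ID/g to give ratios.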

[16] = tested on: Rattus norvegicus; experiment: Biodistribution in kidney of immature female rat after 12 hour administration of 3 micro Ci (111 kBq) in the absence of 60 microg estradiol; type: ADME, organism-based; in short: as §2
[17] = tested on: Rattus norvegicus; experiment: Biodistribution in uterus / spleen, muscle, lungs of immature female rat after 3 hour administration of 3 micro Ci (111 kBq) in the absence of 60 microg estradiol; type: ADME, organism-based; in short: as §3
[18] = tested on: Rattus norvegicus; experiment: Biodistribution in lungs of immature female rat after 1 hr administration of 3 micro Ci (111 kBq) in the absence of 60 microg estradiol; type: ADME, organism-based, Lung; in short: as §2
[19] = tested on: Rattus norvegicus; experiment: Biodistribution in thyroid of immature female rat after 12 hour administration of 3 micro Ci (111 kBq) in the absence of 60 microg estradiol; type: ADME, organism-based, Thyroid gland; in short: as §1
[20] = tested on: Rattus norvegicus; experiment: Biodistribution in muscle of immature female rat after 5 hour administration of 3 micro Ci (111 kBq) in the absence of 60 microg estradiol; type: ADME, organism-based, Muscle tissue; in short: as §1
[21] = tested on: Rattus norvegicus; experiment: Biodistribution in lungs of immature female rat after 12 hour administration of 3 micro Ci (111 kBq) in the absence of 60 microg estradiol; type: ADME, organism-based, Lung; in short: as §1
[22] = tested on: Rattus norvegicus; experiment: Biodistribution in kidney of immature female rat after 1 hr administration of 3 micro Ci (111 kBq) in the presence of (+E2); type: ADME, organism-based; in short: as §2
[23] = tested on: Rattus norvegicus; experiment: Biodistribution in spleen of immature female rat after 12 hour administration of 3 micro Ci (111 kBq) in the absence of 60 microg estradiol; type: ADME, organism-based; in short: as §1
[24] = tested on: Rattus norvegicus; experiment: Biodistribution in thyroid of immature female rat after 1 hr administration of 3 micro Ci (111 kBq) in the absence of 60 microg estradiol; type: ADME, organism-based, Thyroid gland; in short: as §1
[25] = tested on: Rattus norvegicus; experiment: Biodistribution in blood of immature female rat after 12 hour administration of 3 micro Ci (111 kBq) in the absence of 60 microg estradiol; type: ADME, organism-based; in short: as §2
[26] = tested on: Rattus norvegicus; experiment: Biodistribution in fat of immature female rat after 1 hr administration of 3 micro Ci (111 kBq) in the presence of (+E2); type: ADME, organism-based, Adipose tissue; in short: as §2

SMILES | ID/g [1] [%] | ID/g [2] [%] | ID/g [3] [%] | ID/g [4] [%] | ID/g [5] [%] | ID/g [6] [%] | ID/g [7] [%] | ID/g [8] [%] | uterus to nontarget tissue ratio [9] [%] | ID/g [10] [%] | ID/g [11] [%] | ID/g [12] [%] | ID/g [14] [%] | uterus-to-nontarget tissue uptake ratio [15] [%] | ID/g [16] [%] | Uterus to nontarget tissue (spleen, muscle, lungs) uptake ratio [17] [%] | ID/g [18] [%] | ID/g [19] [%] | ID/g [20] [%] | ID/g [21] [%] | also measured
CO[C@H]1C[C@@]2(C)[C@@H](CC[C@@]2(O)/C=C\I)[C@@H]2CCc3c(ccc(O)c3F)[C@H]21 | 0.48 | 1446 | 1.64 | 0.27 | 0.66 | 0.66 | 0.72 | 0.75 | 21.03 | 441 | 2 | 0.77 | 1.42 | 1.11 | 1.23 | 11.77 | 0.84 | 4651 | 0.4 | 0.37 | ID/g [13]: 2.77%; ID/g [22]: 1.36%; ID/g [23]: 0.7%; ID/g [24]: 551%; ID/g [25]: 0.25%; ID/g [26]: 1.82%
CO[C@H]1C[C@@]2(C)[C@@H](CC[C@@]2(O)/C=C/I)[C@@H]2CCc3cc(O)c(F)cc3[C@H]21 | 0.56 | 355 | 1.44 | 0.07 | 0.45 | 0.62 | 0.8 | 1.57 | 8.56 | 243 | 3.5 | 1.02 | 3.11 | 0.86 | 0.15 | 8.2 | 0.95 | 571 | 0.45 | 0.13 | ID/g [22]: 1.58%; ID/g [23]: 0.18%; ID/g [24]: 224%; ID/g [25]: 0.11%; ID/g [26]: 4.31%
C[C@@H]1Cc2c(ccc(O)c2F)[C@H]2CC[C@@]3(C)[C@@H](CC[C@@]3(O)/C=C/I)[C@H]12 | 0.43 | 70 | 1.41 | 0.16 | 0.38 | 0.93 | 0.91 | 4.59 | 9.38 | 56 | 4.36 | 0.97 | 3.6 | 0.85 | 0.32 | 7.15 | 1.47 | 217 | 0.56 | 0.23 | ID/g [13]: 5.84%; ID/g [22]: 1.82%; ID/g [23]: 0.19%; ID/g [24]: 61%; ID/g [25]: 0.17%; ID/g [26]: 5.65%
